From ChEMBL document CHEMBL4118247, “Development of the first small molecule histone deacetylase 6 (HDAC6) degraders” (Bioorg Med Chem Lett, 2018)
The source made the active and inactive calls. No cut-off for these calls is given here.

Tests used:
Type in all cases: cell-based
[1] = biological target: Histone deacetylase (Homo sapiens) (UniProt Q13547+O15379+Q9UBN7+Q92769+Q9UQL6+Q8WUI4+Q9BY41+Q96DB2+P56524+Q9UKV0+Q969S8); experiment: Inhibition of HDAC in human MCF7 cells assessed as increase in acetylated H3 levels at 2 uM after 12 hrs by immunoblotting analysis
[2] = biological target: T1, Protein cereblon/Protein deacetylase HDAC6 (Homo sapiens, UniProt Q9UBN7+Q96SW2); experiment: Induction of CRBN ubiquitin ligase-mediated HDAC6 degradation in human MCF7 cells assessed as decrease in HDAC6 levels at 5 uM after 12 hrs by immunoblotting analysis
Summary of the method: (§1)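 MCF-7 cells exposed to bifunctional degraders at 5 µM for 12 h. Whole-cell lysate run on SDS-PAGE and immunoblotted for HDAC1, HDAC2, HDAC4 and HDAC6.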
Target sequence in this assay (Q96SW2 whole entry, looked up): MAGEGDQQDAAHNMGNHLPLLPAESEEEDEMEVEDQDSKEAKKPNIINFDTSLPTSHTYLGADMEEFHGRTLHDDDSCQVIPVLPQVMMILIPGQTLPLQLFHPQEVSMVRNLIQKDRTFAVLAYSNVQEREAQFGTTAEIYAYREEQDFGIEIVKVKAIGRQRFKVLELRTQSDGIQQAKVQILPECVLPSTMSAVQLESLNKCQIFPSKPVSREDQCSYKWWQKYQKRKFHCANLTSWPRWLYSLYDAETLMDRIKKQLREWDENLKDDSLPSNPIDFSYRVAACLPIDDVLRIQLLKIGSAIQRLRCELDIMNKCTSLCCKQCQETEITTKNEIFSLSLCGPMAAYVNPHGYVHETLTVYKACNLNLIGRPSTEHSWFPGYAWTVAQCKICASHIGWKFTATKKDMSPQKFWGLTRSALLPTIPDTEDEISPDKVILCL
Target sequence in this assay (Q9UBN7 whole entry, looked up): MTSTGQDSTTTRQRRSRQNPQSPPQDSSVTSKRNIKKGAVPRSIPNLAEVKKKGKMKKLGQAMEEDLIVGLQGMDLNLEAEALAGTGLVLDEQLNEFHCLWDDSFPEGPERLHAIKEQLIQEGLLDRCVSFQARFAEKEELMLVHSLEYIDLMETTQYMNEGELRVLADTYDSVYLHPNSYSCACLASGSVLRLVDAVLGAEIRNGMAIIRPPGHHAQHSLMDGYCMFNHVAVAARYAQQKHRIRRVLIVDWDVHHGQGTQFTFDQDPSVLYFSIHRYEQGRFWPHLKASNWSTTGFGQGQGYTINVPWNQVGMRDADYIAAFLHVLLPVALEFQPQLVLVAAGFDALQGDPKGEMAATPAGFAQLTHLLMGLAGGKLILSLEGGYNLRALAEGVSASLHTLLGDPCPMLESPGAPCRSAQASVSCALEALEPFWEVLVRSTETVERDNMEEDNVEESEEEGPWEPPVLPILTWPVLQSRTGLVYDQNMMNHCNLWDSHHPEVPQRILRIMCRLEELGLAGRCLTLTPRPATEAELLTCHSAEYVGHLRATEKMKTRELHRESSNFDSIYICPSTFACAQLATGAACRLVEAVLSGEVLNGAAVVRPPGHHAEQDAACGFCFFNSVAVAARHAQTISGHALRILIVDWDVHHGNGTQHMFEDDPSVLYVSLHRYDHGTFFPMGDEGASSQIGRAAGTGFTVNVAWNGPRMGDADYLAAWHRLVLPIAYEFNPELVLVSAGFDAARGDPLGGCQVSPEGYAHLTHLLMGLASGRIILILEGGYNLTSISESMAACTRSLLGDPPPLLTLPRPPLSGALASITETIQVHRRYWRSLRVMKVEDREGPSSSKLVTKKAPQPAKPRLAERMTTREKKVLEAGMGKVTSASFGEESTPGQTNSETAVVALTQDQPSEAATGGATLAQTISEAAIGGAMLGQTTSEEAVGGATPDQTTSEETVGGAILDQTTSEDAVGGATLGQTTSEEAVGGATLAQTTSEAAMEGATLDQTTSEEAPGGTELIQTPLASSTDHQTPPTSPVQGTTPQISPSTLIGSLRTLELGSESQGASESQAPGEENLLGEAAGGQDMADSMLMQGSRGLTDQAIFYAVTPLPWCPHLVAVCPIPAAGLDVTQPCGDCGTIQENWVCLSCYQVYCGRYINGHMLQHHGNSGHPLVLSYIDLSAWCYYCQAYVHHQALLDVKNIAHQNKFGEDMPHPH

[3] = biological target: T1, Protein cereblon/Protein deacetylase HDAC6; experiment: Induction of CRBN ubiquitin ligase-mediated HDAC6 degradation in human MM1S cells assessed as decrease in HDAC6 levels at =>80 nM after 6 hrs by immunoblotting analysis
Summary of the method: (§2)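 MM.1S cells treated for 6 h at a range of concentrations. Whole-cell lysate immunoblotted for HDAC6 and acetylated α-tubulin.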
Target sequence in this assay (Q96SW2 whole entry, looked up): as the sequence (Q96SW2 whole entry, looked up) above
Target sequence in this assay (Q9UBN7 whole entry, looked up): as the sequence (Q9UBN7 whole entry, looked up) above

[4] = biological target: T1, Protein cereblon/Protein deacetylase HDAC6; experiment: (§3) Induction of CRBN ubiquitin ligase-mediated HDAC6 degradation in human MCF7 cells assessed as decrease in HDAC6 levels at 2 uM preincubated for 1 hr with 100 nM pan-HDAC inhibitor N-hydroxy-8-(2-(4-methoxybenzylidene)hydrazinyl)-8-oxooctanamide followed by compound addition for 12 hrs by immunoblotting analysis
Summary of the method: (§4)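 MCF-7 cells pre-treated 1 h with pan-HDAC inhibitor (1 µM or 100 nM) or DMSO vehicle, then given 2 µM degrader or vehicle for 12 h. Whole-cell lysate immunoblotted for HDAC6 and acetylated α-tubulin.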
Target sequence in this assay (Q96SW2 whole entry, looked up): as the sequence (Q96SW2 whole entry, looked up) above
Target sequence in this assay (Q9UBN7 whole entry, looked up): as the sequence (Q9UBN7 whole entry, looked up) above

[5] = biological target: Protein cereblon/Histone deacetylase 4 (Homo sapiens) (UniProt P56524+Q96SW2); experiment: Induction of CRBN ubiquitin ligase-mediated HDAC4 degradation in human MCF7 cells assessed as decrease in HDAC4 levels at 5 uM after 12 hrs by immunoblotting analysis; summary of the method: as §1
Protein cereblon/Histone deacetylase 4 (Homo sapiens), sequence (P56524 whole entry, looked up): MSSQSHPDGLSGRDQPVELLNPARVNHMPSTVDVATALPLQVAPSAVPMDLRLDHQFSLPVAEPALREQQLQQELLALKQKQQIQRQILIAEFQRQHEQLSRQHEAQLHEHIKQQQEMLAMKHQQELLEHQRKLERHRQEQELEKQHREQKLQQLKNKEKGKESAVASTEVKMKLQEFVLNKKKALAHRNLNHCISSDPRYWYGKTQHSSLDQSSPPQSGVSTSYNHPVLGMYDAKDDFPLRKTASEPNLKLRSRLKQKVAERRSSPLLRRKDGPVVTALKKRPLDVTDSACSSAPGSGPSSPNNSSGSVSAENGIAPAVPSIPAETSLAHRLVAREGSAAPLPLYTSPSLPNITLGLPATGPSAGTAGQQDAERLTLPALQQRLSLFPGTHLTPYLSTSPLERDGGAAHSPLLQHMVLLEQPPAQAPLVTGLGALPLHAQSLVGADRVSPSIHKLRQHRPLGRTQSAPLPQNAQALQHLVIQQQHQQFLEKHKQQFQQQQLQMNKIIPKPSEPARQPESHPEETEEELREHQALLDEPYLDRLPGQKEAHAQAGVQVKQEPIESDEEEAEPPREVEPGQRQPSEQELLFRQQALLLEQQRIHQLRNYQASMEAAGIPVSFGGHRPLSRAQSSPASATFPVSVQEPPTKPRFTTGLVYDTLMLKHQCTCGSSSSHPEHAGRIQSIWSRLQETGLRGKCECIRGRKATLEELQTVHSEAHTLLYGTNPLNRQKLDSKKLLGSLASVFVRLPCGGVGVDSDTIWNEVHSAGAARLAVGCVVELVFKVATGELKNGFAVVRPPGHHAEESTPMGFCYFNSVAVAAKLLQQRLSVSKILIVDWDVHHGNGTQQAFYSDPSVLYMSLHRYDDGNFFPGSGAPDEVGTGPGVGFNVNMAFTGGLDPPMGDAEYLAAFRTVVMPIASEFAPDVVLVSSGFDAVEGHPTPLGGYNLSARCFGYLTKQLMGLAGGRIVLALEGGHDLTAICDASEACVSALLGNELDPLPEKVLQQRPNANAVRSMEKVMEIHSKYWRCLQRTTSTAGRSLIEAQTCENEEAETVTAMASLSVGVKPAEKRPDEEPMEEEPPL
Protein cereblon/Histone deacetylase 4 (Homo sapiens), sequence (Q96SW2 whole entry, looked up): as the sequence (Q96SW2 whole entry, looked up) above

[6] = biological target: T1, Protein cereblon/Protein deacetylase HDAC6; experiment: as §3, with “as increase” for “as decrease”, “in acetylated alpha-tubulin” for “in HDAC6”; summary of the method: as §4
Target sequence in this assay (Q96SW2 whole entry, looked up): as above
Target sequence in this assay (Q9UBN7 whole entry, looked up): as the sequence (Q9UBN7 whole entry, looked up) above

[7] = biological target: T1, Protein cereblon/Protein deacetylase HDAC6; experiment: Induction of CRBN ubiquitin ligase-mediated HDAC6 degradation in human MM1S cells assessed as increase in acetylated alpha-tubulin levels at =>80 nM after 6 hrs by immunoblotting analysis; summary of the method: as §2
Target sequence in this assay (Q96SW2 whole entry, looked up): as the sequence (Q96SW2 whole entry, looked up) above
Target sequence in this assay (Q9UBN7 whole entry, looked up): as the sequence (Q9UBN7 whole entry, looked up) above

[8] = biological target: T1, Protein cereblon/Protein deacetylase HDAC6; experiment: Induction of CRBN ubiquitin ligase-mediated HDAC6 degradation in human MCF7 cells assessed as increase in acetylated alpha-tubulin levels at 2 uM at 2 uM preincubated for 1 hr with CRBN ligand pomalidomide followed by compound addition for 12 hrs by immunoblotting analysis
Summary of the method: (§5)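 MCF-7 cells pre-treated 1 h with 5 µM MG132, 5 µM pomalidomide or DMSO vehicle, then given 2 µM degrader or vehicle for 12 h. Whole-cell lysate immunoblotted for HDAC6 and acetylated α-tubulin.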
Target sequence in this assay (Q96SW2 whole entry, looked up): as the sequence (Q96SW2 whole entry, looked up) above
Target sequence in this assay (Q9UBN7 whole entry, looked up): as the sequence (Q9UBN7 whole entry, looked up) above

[9] = biological target: T1, Protein cereblon/Protein deacetylase HDAC6; experiment: Induction of CRBN ubiquitin ligase-mediated HDAC6 degradation in human MCF7 cells assessed as decrease in HDAC6 levels at 2 uM preincubated for 1 hr with proteosome-inhibitor MG132 followed by compound addition for 12 hrs by immunoblotting analysis; summary of the method: as §5
[10] = biological target: T1, Protein cereblon/Protein deacetylase HDAC6; experiment: Induction of CRBN ubiquitin ligase-mediated HDAC6 degradation in human MCF7 cells assessed as increase in acetylated alpha-tubulin levels at 2 uM after 2 hrs by immunoblotting analysis
Summary of the method: (§6)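 Time course in MCF-7 cells: 2 µM degrader or DMSO vehicle for 0–8 h. Whole-cell lysate immunoblotted for HDAC6 and acetylated α-tubulin.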

[11] = biological target: T1, Protein cereblon/Protein deacetylase HDAC6; experiment: Induction of CRBN ubiquitin ligase-mediated HDAC6 degradation in human MCF7 cells assessed as decrease in HDAC6 levels after 12 hrs by immunoblotting analysis
Summary of the method: (§7)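 MCF-7 cells treated for 12 h across a range of 5 nM to 10 µM. Whole-cell lysate immunoblotted for HDAC6 and acetylated α-tubulin. Band intensities quantified by densitometry and curve-fitted to derive half-maximal degradation.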

[12] = biological target: T2, Protein cereblon/Histone deacetylase 2 (Homo sapiens) (UniProt Q92769+Q96SW2); experiment: Induction of CRBN ubiquitin ligase-mediated HDAC2 degradation in human MCF7 cells assessed as decrease in HDAC2 levels at 5 uM after 12 hrs by immunoblotting analysis; summary of the method: as §1
T2 sequence (Q92769 whole entry, looked up): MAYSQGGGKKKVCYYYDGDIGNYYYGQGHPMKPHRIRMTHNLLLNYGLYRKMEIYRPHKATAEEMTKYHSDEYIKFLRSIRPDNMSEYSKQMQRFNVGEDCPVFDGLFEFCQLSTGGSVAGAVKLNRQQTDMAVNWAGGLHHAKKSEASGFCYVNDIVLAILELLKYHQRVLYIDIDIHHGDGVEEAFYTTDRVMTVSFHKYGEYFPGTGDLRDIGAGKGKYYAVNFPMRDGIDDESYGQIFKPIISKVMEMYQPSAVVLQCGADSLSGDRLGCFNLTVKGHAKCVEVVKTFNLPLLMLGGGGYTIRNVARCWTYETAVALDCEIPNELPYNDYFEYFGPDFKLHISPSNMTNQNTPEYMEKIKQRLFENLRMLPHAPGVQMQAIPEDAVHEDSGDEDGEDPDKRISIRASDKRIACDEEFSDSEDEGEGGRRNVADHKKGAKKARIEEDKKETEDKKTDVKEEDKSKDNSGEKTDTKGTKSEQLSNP
T2 sequence (Q96SW2 whole entry, looked up): as the sequence (Q96SW2 whole entry, looked up) above

[13] = biological target: T2, Protein cereblon/Histone deacetylase 2 (Homo sapiens); experiment: Induction of CRBN ubiquitin ligase-mediated HDAC2 degradation in human MCF7 cells assessed as increase in acetylated H3 levels at 2 uM after 12 hrs by immunoblotting analysis
[14] = biological target: T1, Protein cereblon/Protein deacetylase HDAC6; experiment: Induction of CRBN ubiquitin ligase-mediated HDAC6 degradation in human MCF7 cells assessed as increase in acetylated alpha-tubulin levels at 1.1 to 10 uM after 12 hrs by immunoblotting analysis; summary of the method: as §7
[15] = biological target: T3, Protein cereblon/Histone deacetylase 1 (Homo sapiens) (UniProt Q13547+Q96SW2); experiment: Induction of CRBN ubiquitin ligase-mediated HDAC1 degradation in human MCF7 cells assessed as decrease in HDAC1 levels at 5 uM after 12 hrs by immunoblotting analysis; summary of the method: as §1
T3 sequence (Q13547 whole entry, looked up): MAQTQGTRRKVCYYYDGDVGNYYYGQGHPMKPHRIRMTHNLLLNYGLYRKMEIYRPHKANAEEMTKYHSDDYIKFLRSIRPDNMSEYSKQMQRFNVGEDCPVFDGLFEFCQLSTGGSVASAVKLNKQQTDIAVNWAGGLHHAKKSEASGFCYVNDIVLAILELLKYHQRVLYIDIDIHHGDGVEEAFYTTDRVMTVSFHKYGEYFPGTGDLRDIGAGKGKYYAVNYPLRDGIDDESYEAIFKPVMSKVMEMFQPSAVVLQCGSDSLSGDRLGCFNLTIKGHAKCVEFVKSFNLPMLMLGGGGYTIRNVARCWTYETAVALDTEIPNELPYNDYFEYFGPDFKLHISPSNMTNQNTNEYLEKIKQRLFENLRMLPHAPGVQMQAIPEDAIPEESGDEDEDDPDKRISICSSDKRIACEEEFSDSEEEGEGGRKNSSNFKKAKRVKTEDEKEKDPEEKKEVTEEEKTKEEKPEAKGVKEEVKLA
T3 sequence (Q96SW2 whole entry, looked up): as the sequence (Q96SW2 whole entry, looked up) above

[16] = biological target: T1, Protein cereblon/Protein deacetylase HDAC6; experiment: Induction of CRBN ubiquitin ligase-mediated HDAC6 degradation in human MCF7 cells assessed as decrease in HDAC6 levels at 2 uM after 2 hrs by immunoblotting analysis; summary of the method: as §6
[17] = biological target: T3, Protein cereblon/Histone deacetylase 1 (Homo sapiens); experiment: Induction of CRBN ubiquitin ligase-mediated HDAC1 degradation in human MCF7 cells assessed as increase in acetylated H3 levels at 2 uM after 12 hrs by immunoblotting analysis
[18] = biological target: T1, Protein cereblon/Protein deacetylase HDAC6; experiment: as §3, with “1 uM” for “100 nM”; summary of the method: as §4
[19] = biological target: T1, Protein cereblon/Protein deacetylase HDAC6; experiment: Induction of CRBN ubiquitin ligase-mediated HDAC6 degradation in human MCF7 cells assessed as increase in acetylated alpha-tubulin levels at 2 uM preincubated for 1 hr with proteosome-inhibitor MG132 followed by compound addition for 12 hrs by immunoblotting analysis; summary of the method: as §5
[20] = biological target: T1, Protein cereblon/Protein deacetylase HDAC6; experiment: Induction of CRBN ubiquitin ligase-mediated HDAC6 degradation in human MCF7 cells assessed as decrease in HDAC6 levels at 2 uM preincubated for 1 hr with CRBN ligand pomalidomide followed by compound addition for 12 hrs by immunoblotting analysis; summary of the method: as §5

## COc1ccc(/C=N/NC(=O)CCCCCCC(=O)NO)cc1
[1]
  inhibition: Active

## O=C(CCCCCCC(=O)N/N=C/c1ccc(OCCOCCOCCn2cc(CNc3cccc4c3C(=O)N(C3CCC(=O)NC3=O)C4=O)nn2)cc1)NO (centres undefined)
[2]
  Activity: Active
[3]
  Activity: Active
[4]
  Activity: Active
[5]
  Activity: inactive
[6]
  Activity: Active
[7]
  Activity: Active
[8]
  Activity: inactive
[9]
  Activity: inactive
[10]
  Activity: Active
[11]
  Activity: Dose-dependent effect
  DC50: 34 nM
  Emax: 70.5%
[12]
  Activity: inactive
[13]
  Activity: Active
[14]
  Activity: Active
[15]
  Activity: inactive
[16]
  Activity: Active
[17]
  Activity: Active
[18]
  Activity: inactive
[19]
  Activity: inactive
[20]
  Activity: inactive

## O=C(CCCCCCC(=O)N/N=C/c1ccc(OCCOCCOCCOCCn2cc(CNc3cccc4c3C(=O)N(C3CCC(=O)NC3=O)C4=O)nn2)cc1)NO (centres undefined)
[2]
  Activity: Active
[5]
  Activity: inactive
[12]
  Activity: inactive
[15]
  Activity: inactive

## O=C(CCCCCCC(=O)N/N=C/c1ccc(OCCOCCn2cc(CNc3cccc4c3C(=O)N(C3CCC(=O)NC3=O)C4=O)nn2)cc1)NO (centres undefined)
[2]
  Activity: Active
[5]
  Activity: inactive
[12]
  Activity: inactive
[15]
  Activity: inactive

## O=C(CCCCCCC(=O)N/N=C/c1ccc(OCCn2cc(CNc3cccc4c3C(=O)N(C3CCC(=O)NC3=O)C4=O)nn2)cc1)NO (centres undefined)
[2]
  Activity: Active
[5]
  Activity: inactive
[12]
  Activity: inactive
[15]
  Activity: inactive
